Experimental data as given in ChEMBL document CHEMBL2062498, “3-Arylcoumarin derivatives manifest anti-proliferative activity through Hsp90 inhibition” (ACS Med Chem Lett, 2012).

Assays:
MCF7 = experiment: Antiproliferative activity against estrogen receptor-positive in human MCF7 cells; format: functional, cell-based
Procedure, shortened: (§1)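 IC50 values for growth inhibition are reported as means ± standard deviations from at least two separate experiments, each run in triplicate.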

SK-BR-3 = experiment: Antiproliferative activity against estrogen receptor-negative Her2 overexpressing in human SKBR3 cells; format: functional, cell-based; procedure, shortened: as §1
[1] = biological target: Heat shock protein HSP 90-beta (Homo sapiens) (UniProt P08238); experiment: Inhibition of HSP90 in human MCF7 cells assessed as degradation of Akt protein after 24 hrs by Western blot analysis; format: cell-based
Procedure, shortened: (§2)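 MCF-7 breast cancer cells were exposed to a range of test concentrations (μM) for 24 h, then lysed. Lysates were immunoblotted for the Hsp90-dependent clients Raf-1 and Akt, and also for Hsp90 itself. Actin served as the non-Hsp90-dependent reference protein.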

[2] = biological target: Heat shock protein HSP 90-beta (Homo sapiens) (UniProt P08238); experiment: Inhibition of HSP90 in human MCF7 cells assessed as degradation of Raf1 protein after 24 hrs by Western blot analysis; format: cell-based; procedure, shortened: as §2

Heat shock protein HSP 90-beta (Homo sapiens), sequence (P08238 whole entry): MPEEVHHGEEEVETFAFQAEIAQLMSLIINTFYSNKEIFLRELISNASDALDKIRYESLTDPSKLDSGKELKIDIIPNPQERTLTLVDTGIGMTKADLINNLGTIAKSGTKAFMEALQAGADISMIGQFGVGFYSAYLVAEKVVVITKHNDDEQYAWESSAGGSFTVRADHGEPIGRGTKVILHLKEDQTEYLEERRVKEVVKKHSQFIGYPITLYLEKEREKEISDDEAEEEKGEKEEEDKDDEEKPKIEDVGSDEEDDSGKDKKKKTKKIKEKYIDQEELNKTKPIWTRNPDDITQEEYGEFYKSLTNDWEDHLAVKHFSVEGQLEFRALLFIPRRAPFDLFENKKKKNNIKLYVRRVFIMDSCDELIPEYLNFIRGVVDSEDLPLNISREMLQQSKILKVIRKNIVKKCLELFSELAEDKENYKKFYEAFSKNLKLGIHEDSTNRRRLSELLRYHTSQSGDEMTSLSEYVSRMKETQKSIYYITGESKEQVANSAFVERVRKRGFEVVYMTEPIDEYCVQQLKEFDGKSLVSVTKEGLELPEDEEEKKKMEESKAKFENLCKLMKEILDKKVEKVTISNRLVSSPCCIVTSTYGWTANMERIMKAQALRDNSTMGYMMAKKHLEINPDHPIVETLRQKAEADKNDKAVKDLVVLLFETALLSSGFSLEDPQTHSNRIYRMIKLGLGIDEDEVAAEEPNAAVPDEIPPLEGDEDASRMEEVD

| Structure (SMILES) | IC50 (MCF7) [µM] | IC50 (SK-BR-3) [µM] | inhibition [1] | inhibition [2] |
| --- | --- | --- | --- | --- |
| CN1CCC(Oc2ccc3cc(-c4cccc(Cl)c4)c(=O)oc3c2)CC1 | 5.79 | 9.46 |  |  |
| CN1CCC(Oc2ccc3cc(-c4ccccc4-c4ccccc4)c(=O)oc3c2)CC1 | 15.6 | 15.6 |  |  |
| CN1CCC(Oc2ccc3cc(-c4cccc(C#N)c4)c(=O)oc3c2)CC1 | 8.42 | 10.6 |  |  |
| CN1CCC(Oc2ccc3cc(-c4cc5ccccc5o4)c(=O)oc3c2)CC1 | 4.93 | 5.84 |  |  |
| CN1CCC(Oc2ccc3cc(-c4ccc(Oc5ccccc5)cc4)c(=O)oc3c2)CC1 | 1.45 | 4.43 |  |  |
| Cc1c(OC2CCN(C)CC2)ccc2cc(-c3ccc(F)cc3)c(=O)oc12 | 3.83 | 7.38 |  |  |
| Cc1c(OC2CCN(C)CC2)ccc2cc(-c3ccccc3)c(=O)oc12 | 7.72 | 14.3 |  |  |
| Cc1c(OC2CCN(C)CC2)ccc2cc(-c3ccc(OC(F)(F)F)cc3)c(=O)oc12 | 1.65 | 4.51 |  |  |
| CN1CCC(Oc2ccc3cc(-c4cc5ccccc5s4)c(=O)oc3c2)CC1 | 0.81 | 0.98 | Dose-dependent effect | Dose-dependent effect |
| CN1CCC(Oc2ccc3cc(-c4cccc(C(F)(F)F)c4)c(=O)oc3c2)CC1 | 4.64 | 9.21 |  |  |
| CN1CCC(Oc2ccc3cc(-c4ccc5c(c4)OCO5)c(=O)oc3c2)CC1 | 8.79 | 14.8 |  |  |
| CN1CCC(Oc2ccc3cc(-c4ccc(-c5ccccc5)cc4)c(=O)oc3c2)CC1 | 3.08 | 3.33 |  |  |
| CN1CCC(Oc2ccc3cc(-c4ccccc4Cl)c(=O)oc3c2)CC1 | 10.6 | 25.4 |  |  |
| Cc1c(OC2CCN(C)CC2)ccc2cc(-c3ccc4c(c3)OCO4)c(=O)oc12 | 3.71 | 5.21 |  |  |
| Cc1c(OC2CCN(C)CC2)ccc2cc(-c3ccc(Cl)cc3)c(=O)oc12 | 1.24 | 4.94 |  |  |
| COc1ccc(-c2cc3ccc(OC4CCN(C)CC4)c(C)c3oc2=O)cc1 | 1.97 | 5.52 |  |  |

The next lines start with the values.

| IC50 (MCF7) [µM] | IC50 (SK-BR-3) [µM] | inhibition [1] | inhibition [2] | Structure (SMILES) |
| --- | --- | --- | --- | --- |
| 2.36 | 4.42 |  |  | CN1CCC(Oc2ccc3cc(-c4ccc(C(C)(C)C)cc4)c(=O)oc3c2)CC1 |
| 4.12 | 5.78 |  |  | CN1CCC(Oc2ccc3cc(-c4ccc(OC(F)(F)F)cc4)c(=O)oc3c2)CC1 |
| 29 | 38.4 |  |  | CN1CCC(Oc2ccc3cc(-c4ccccc4)c(=O)oc3c2)CC1 |
| 8.6 | 11.2 |  |  | Cc1ccc(-c2cc3ccc(OC4CCN(C)CC4)cc3oc2=O)cc1 |
| 3.89 | 8.24 |  |  | CN1CCC(Oc2ccc3cc(-c4ccc(Cl)cc4)c(=O)oc3c2)CC1 |
| 10.5 | 43.9 |  |  | CN1CCC(Oc2ccc3cc(-c4ccc(F)cc4)c(=O)oc3c2)CC1 |
| 7.67 | 24.9 |  |  | CN1CCC(Oc2ccc3cc(-c4cccc(F)c4)c(=O)oc3c2)CC1 |
| 16.9 | 29.9 |  |  | COc1ccc(-c2cc3ccc(OC4CCN(C)CC4)cc3oc2=O)cc1 |
